{"source": "paper PMC4636097", "about": "(Drug Design, Development and Therapy, 2015)", "key": {"[1]": {"tested_on": "pooled HLMs (human liver microsomes)", "test": "Kinetics of OMT metabolism", "format": "in vitro ADME", "details": "pooled HLM, formation of MT, biphasic metabolism equation"}, "[2]": {"tested_on": "pooled HIMs (human intestinal microsomes)", "test": "Kinetics of OMT metabolism", "format": "in vitro ADME", "details": "pooled HIM, formation of MT, biphasic metabolism equation"}, "[3]": {"target": "cDNA-expressed human CYP3A4 (Homo sapiens, UniProt P08684)", "sequence (P08684 whole entry)": "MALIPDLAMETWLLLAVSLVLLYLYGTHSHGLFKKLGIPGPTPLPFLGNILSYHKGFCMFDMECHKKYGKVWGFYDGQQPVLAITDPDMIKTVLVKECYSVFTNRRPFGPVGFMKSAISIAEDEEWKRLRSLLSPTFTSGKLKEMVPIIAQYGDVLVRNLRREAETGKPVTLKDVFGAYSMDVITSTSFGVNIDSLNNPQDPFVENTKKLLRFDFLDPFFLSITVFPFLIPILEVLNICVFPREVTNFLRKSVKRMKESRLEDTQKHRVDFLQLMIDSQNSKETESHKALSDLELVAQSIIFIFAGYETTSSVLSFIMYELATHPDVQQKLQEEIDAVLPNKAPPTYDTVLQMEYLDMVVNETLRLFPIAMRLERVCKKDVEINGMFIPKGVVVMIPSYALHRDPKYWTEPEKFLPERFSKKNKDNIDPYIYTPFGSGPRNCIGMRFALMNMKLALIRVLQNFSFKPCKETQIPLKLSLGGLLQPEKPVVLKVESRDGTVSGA", "test": "Metabolism of OMT in recombinant human CYP enzymes: CYP3A4", "format": "in vitro ADME", "details": "OMT 50 μM, 0.08 mg/mL enzyme, NADPH-regenerating system, 37°C, 1.5 hours"}, "[4]": {"tested_on": "other cDNA-expressed CYP enzymes (CYP1A1, CYP1A2, CYP1B1, CYP2A6, CYP2B6, CYP2C8, CYP2C19, CYP2D6, CYP2E1, CYP3A5)", "test": "Metabolism of OMT in recombinant human CYP enzymes: other isoforms", "format": "in vitro ADME", "details": "OMT 50 μM, 0.08 mg/mL enzyme, NADPH-regenerating system, 37°C, 1.5 hours"}, "HLMs [5]": {"tested_on": "HLMs", "test": "Effects of different oxygen contents on the metabolism of OMT in HLMs", "format": "in vitro ADME, human", "details": "OMT 50 μM, enzyme inactivated in boiled water for 2 h, ventilation for 30 s"}, "HLMs [6]": {"tested_on": "HLMs", "test": "Identification of OMT metabolite in HLMs", "format": "in vitro ADME, human", "details": "HLMs and NADPH, 37°C, 1.5 hours; metabolite identified as MT", "method_in_brief": "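Test compound at 50, 100 or 200 μM with pooled human liver microsomes (0.1 mg/mL) in 50 mM KPI pH 7.4 and a glucose-6-phosphate/MgCl2/G6P dehydrogenase system, started with NADP. Controls lacked NADP. Run at 37°C for 1.5 h with shaking, then CH2Cl2 extraction. UPLC and Q-TOF MS (positive ESI); metabolite assigned by chromatographic behaviour and MS fragmentation. Triplicate.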"}, "[7]": {"details": "oral administration; cited from earlier work"}}, "data": [{"smiles": "O=C1CCC[C@@H]2[C@H]3CCC[N+]4([O-])CCC[C@@H](CN12)[C@@H]34", "note": "(stereo partly shown) [OMT, Oxymatrine]", "values": [{"measurement": "Vmax", "setting": "[1]", "value": "1.49 ± 0.24", "unit": "nmol/min/mg"}, {"measurement": "Vmax", "setting": "[2]", "value": "0.46 ± 0.05", "unit": "nmol/min/mg"}, {"measurement": "formation of MT by CYP3A4", "setting": "[3]", "value": "contributed greatly to the formation of MT"}, {"measurement": "formation of MT by other cDNA-expressed CYP enzymes", "setting": "[4]", "value": "only a small amount of MT could be detected"}, {"measurement": "metabolites in the inactivated enzyme test", "setting": "HLMs [5]", "value": "no metabolites were observed"}, {"measurement": "metabolites found in HLMs", "setting": "HLMs [6]", "value": "only one metabolite was found in HLMs"}, {"measurement": "oral absolute bioavailability", "setting": "[7]", "value": 6.79, "unit": "%"}]}]}
